As a reminder, the IC50 is the midpoint of a concentration-inhibition curve. The low end stands for greater potency in that assay, the high end for weaker potency in that assay. Usually IC90 stands for the concentration at which the effect reaches the 90% level. A low value points to an effect from little substance. What is called MIC is the smallest concentration in the dilution series that meets the test's criterion for growth inhibition.

SMILES strings stand for the structures. In brackets after ≈: the same amount, converted by molar mass. Activity calls are given as the source filed them.

The test system of data set [1] is Trypanosoma brucei. In words: Antitrypanosomal activity against trypomastigote form of Trypanosoma brucei after 72 hrs by Alamar blue assay. It is filed as functional, organism-based. The gist of the method: (§1)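 Alamar Blue viability assay on L. donovani promastigotes, axenic amastigotes, THP1-cell amastigotes, and T. brucei trypomastigotes. Organisms at 2 × 10^6 cells/mL were exposed to serially diluted compounds for 72 h at 26 °C. IC50 and IC90 were determined. Test compounds were run up to 10 μg/mL. Values are means with standard deviations from two independent experiments, each in duplicate.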

Data set [2] concerns Aspergillus fumigatus. In words: Antimicrobial activity against Aspergillus fumigatus ATCC 204305 at 20 ug/ml after 48 hrs by CLSI method. The format is functional, organism-based.
Data set [3] relates to Staphylococcus aureus. As to the kind of experiment: Antimicrobial activity against methicillin-resistant Staphylococcus aureus ATCC 1708 at 20 ug/ml by CLSI method. The format is functional, organism-based.
Data set [4] has as its system Escherichia coli. As to the kind of experiment: Antimicrobial activity against Escherichia coli ATCC 2452 at 20 ug/ml by CLSI method. The format is functional, organism-based.
For data set [5], the system named is Pseudomonas aeruginosa. In words: Antimicrobial activity against Pseudomonas aeruginosa ATCC 2108 at 20 ug/ml by CLSI method. It is filed as functional, organism-based.
Data set [6] has as its system Cryptococcus neoformans. As to the kind of experiment: Antimicrobial activity against Cryptococcus neoformans ATCC 90113 after 72 hrs by CLSI method. To be noted: ATCC 90113, 72 h. The format is functional, organism-based. In outline:
(§2)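 Antifungal susceptibility was tested by a modified CLSI (formerly NCCLS) broth method. Strains were C. neoformans ATCC 90113, C. albicans ATCC 90028, and A. fumigatus ATCC 204305, obtained from ATCC. Amphotericin B served as the positive control.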

Data set [7] relates to Candida albicans. As to the kind of experiment: Antimicrobial activity against Candida albicans ATCC 90028 after 48 hrs by CLSI method. The format is functional, organism-based. The gist of the method: as §2
The test system of data set [8] is Enterococcus faecium. In words: Antimicrobial activity against vancomycin-resistant Enterococcus faecium ATCC 700221 at 20 ug/ml by CLSI method. The format is functional, organism-based.
The subject of data set [9] is Leishmania donovani. As to the kind of experiment: Antileishmanial activity against promastigote form of Leishmania donovani after 72 hrs by Alamar blue assay. The format is functional, organism-based. In outline: as §1
On the technique in general: The colour change of resazurin is a common sign of viable cells or microbes.

Data set [10] concerns Leishmania donovani. As to the kind of experiment: Antileishmanial activity against […] amastigote form of Leishmania donovani after 72 hrs by Alamar blue assay. The format is functional, organism-based. The gist of the method:
as §1

Data set [11] has as its system Leishmania donovani. In words: Antileishmanial activity against amastigote form of Leishmania donovani infected in human THP1 cells after 72 hrs by Alamar blue assay. The format is functional, organism-based. To be noted: THP-1, 72 h. In outline:
as §1

The nature of data set [12]: (§3) Cytotoxicity against human THP1 cells. It is filed as cell-based, THP-1. To be noted: human, THP-1 cells. In outline:
(§4)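 Human THP-1 cells were exposed to test compounds at up to 10 μg/mL. Values are from two independent experiments, each with two replicates.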

Data set [13] has as its system THP-1. The description is as §3. The format is cell-based. To be noted: Homo sapiens, THP-1. In outline:
as §4

Data set [14] deals with Candida albicans. In words: Antimicrobial activity against Candida albicans ATCC 90028 at 20 ug/ml after 48 hrs by CLSI method. The format is functional, organism-based.
Data set [15] has as its system Enterococcus faecium. In words: Antimicrobial activity against vancomycin-resistant Enterococcus faecium ATCC 700221 by CLSI method. The format is functional, organism-based. In outline:
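VRE E. faecium ATCC 700221 strain, tested by a modified CLSI susceptibility method. Methicillin and vancomycin served as positive controls. The read-outs were 50% growth inhibition (IC50) and minimum inhibitory concentration (MIC).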

In data set [16] the test system is Enterococcus faecium. In words: Antimicrobial activity against vancomycin-resistant Enterococcus faecium ATCC 700221 at 2 ug/ml by CLSI method. The format is functional, organism-based.

Regarding `NCCCC(N)(C(=O)O)C(F)F` (configuration not stated) [EFLORNITHINE], in data set [1], half-maximal inhibition (IC50) required 6.1 µg/mL (≈ 33.5 µM) and the IC90 stood at 12.1 µg/mL (≈ 66.4 µM).
For `CCCCCCCCCCCCCCC1=NC(C)CCC1` (configuration not stated), the outcome in data set [2], in [3], in data set [4], in [5] and in data set [8] was inactive. Further, the IC50 in [6] is 8.3 µg/mL (≈ 28.3 µM); in data set [7] (ATCC 90028, 48 h) it was 17.1 µg/mL (≈ 58.3 µM); in [9], 6.7 µg/mL (≈ 22.8 µM); in data set [10], over 10 µg/mL; in data set [11] it was 3.4 µg/mL (≈ 11.6 µM); in data set [1], 4 µg/mL (≈ 13.6 µM). In data set [13], this molecule gave a 50% inhibitory concentration (IC50) of over 10 µg/mL. In data set [6], this molecule yielded an MIC of 13.3 µg/mL (≈ 45.3 µM). Further, in data set [7], the MIC entry is “inactive”. The IC90 in data set [9] is 9 µg/mL (≈ 30.7 µM); in [10], over 10 µg/mL; in [11] it was 8.8 µg/mL (≈ 30 µM); in data set [1] it was 6.8 µg/mL (≈ 23.2 µM); in [12] it was over 10 µg/mL.
In the case of `CCCCCCCCCCCCCCCCC1=NC(C)CCC1` (configuration not stated), the result in data set [2], in data set [3], in data set [4], in data set [5], in data set [14] and in data set [8] was inactive. Moreover, the IC50 in [6] is 9.9 µg/mL (≈ 30.8 µM); in data set [9], 5 µg/mL (≈ 15.5 µM); in data set [10], over 10 µg/mL; in [11], over 10 µg/mL; in [1], 3.5 µg/mL (≈ 10.9 µM); in [13] it was over 10 µg/mL. The same molecule returned a minimal inhibitory concentration (MIC) in data set [6] of 20 µg/mL (≈ 62.2 µM). In addition, the concentration for an effect of 90% (IC90) in [9] is 8.3 µg/mL (≈ 25.8 µM); in [10], over 10 µg/mL; in [11], over 10 µg/mL; in [1], 6.5 µg/mL (≈ 20.2 µM); in [12] it was over 10 µg/mL.
For the molecule `CCCCCCCCCCCCCCCC1=NC(C)CCC1` (configuration not stated), the outcome in data set [2], in [3], in data set [4] and in data set [5] was inactive. The concentration for half-maximal inhibition (IC50) was 6.6 µg/mL (≈ 21.5 µM) in data set [6]; 12.4 µg/mL (≈ 40.3 µM) in data set [7] (ATCC 90028, 48 h); 19.4 µg/mL (≈ 63.1 µM) in [15]; 5.7 µg/mL (≈ 18.5 µM) in data set [9]; over 10 µg/mL in [10]; 3.1 µg/mL (≈ 10.1 µM) in data set [11]. For the same molecule, the figures for the IC50 in [1] and in data set [13] were 2.7 µg/mL (≈ 8.78 µM) and over 10 µg/mL, respectively. In addition, the MIC in data set [6] came out at 10 µg/mL (≈ 32.5 µM); in data set [7] (ATCC 90028, 48 h) it was 20 µg/mL (≈ 65 µM); in data set [15] it was 20 µg/mL (≈ 65 µM). Also, the concentration for an effect of 90% (IC90) was 7.9 µg/mL (≈ 25.7 µM) in [9]; over 10 µg/mL in [10]; over 10 µg/mL in data set [11]; 3.6 µg/mL (≈ 11.7 µM) in data set [1]; over 10 µg/mL in data set [12].
For the molecule `C[C@@H]1[C@H](O)[C@@H](C)/C=C/C=C/C=C/C=C/C=C/C=C/C=C/[C@H](O[C@@H]2O[C@H](C)[C@@H](O)[C@H](N)[C@@H]2O)C[C@@H]2O[C@](O)(C[C@@H](O)C[C@@H](O)[C@H](O)CC[C@@H](O)C[C@@H](O)CC(=O)O[C@H]1C)C[C@H](O)[C@H]2C(=O)O` [AMPHOTERICIN B], the IC50 in data set [6] was under 0.1 µg/mL; in [7] (ATCC 90028, 48 h), under 0.1 µg/mL; in data set [9], 0.2 µg/mL (≈ 0.216 µM); in data set [10], 0.9 µg/mL (≈ 0.974 µM); in [11], 0.2 µg/mL (≈ 0.216 µM); in [13] it was over 2 µg/mL. For the same molecule, the minimum inhibitory concentration (MIC) in data set [6] was found to be 0.1 µg/mL (≈ 0.108 µM); in data set [7] (ATCC 90028, 48 h) it was 0.1 µg/mL (≈ 0.108 µM). In addition, the outcome in data set [16] was inactive. Besides, the IC90 is 0.5 µg/mL (≈ 0.541 µM) in data set [9], 1.4 µg/mL (≈ 1.52 µM) in data set [10], 0.4 µg/mL (≈ 0.433 µM) in data set [11] and over 2 µg/mL in [12].

(Values after ChEMBL document CHEMBL4130482, “Synthesis and Antimicrobial Evaluation of Fire Ant Venom Alkaloid Based 2-Methyl-6-alkyl-Δ1,6-piperideines” (J Nat Prod, 2017).)
